System: Rattus norvegicus
Assay: Reduction in uterine wet weight in ethynyl estradiol-stimulated CD-IGS rat at 200 mg/kg, po dosed daily for 3 days by gavage followed 15 mins later by 0.1 mg/kg, po ethynyl estradiol and measured 24 hrs after last dose by immature rat uterine wet weight assay
Format: functional
Outline: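 Female immature CD-IGS rats, 21 days old on arrival. Compound or vehicle was given orally by gavage once daily for 3 days, and oral ethynyl estradiol at 0.1 mg/kg followed each dose by 15 min. On day 4, 24 h after dosing, plasma was taken for PK, then the uterus was removed and weighed. % reduction = 100 × (VehicleEE − Cpd)/(VehicleEE − Vehicle).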

C[C@]12CC[C@@H]3c4ccc(O)cc4C[C@@H](CCCCCCCCC[S+]([O-])CCCC(F)(F)C(F)(F)F)[C@H]3[C@@H]1CC[C@@H]2O (stereo partly specified) [FULVESTRANT]
inhibition (INH): 110%

From ChEMBL document CHEMBL4145684 (J Med Chem, 2018)
